Test results taken from ChEMBL document CHEMBL1123757, “Selective thromboxane synthetase inhibitors and antihypertensive agents. New derivatives of 4-hydrazino-5H-pyridazino[4,5-b]indole, 4-hydrazinopyridazino[4,5-a]indole, and related compounds” (J Med Chem, 1987).

What was measured:
[1] = tested on: Cavia porcellus; test: Effect on thromboxane synthetase activity on ex vivo platelet aggregation induced by PGE-2 at 50 mg/kg expressed as percent increase; type: functional
How it was run: (§1)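 Fasted male or female guinea pigs (250–300 g, five per group) dosed orally in normal saline or saline with 0.2% (carboxymethyl)cellulose/1.0% Tween 80; controls given vehicle. Under ether, cardiac blood collected into 3.8% citrate. PRP adjusted to […] and aggregation induced by ADP (second wave) or AA, read by absorbance aggregometry. PGE2 and TXB2 measured by RIA.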

[2] = Effect on PGI-2 release from rat aortic tissue at a final concentration of 10e -4 for an incubation time of 35 minutes; type: functional
How it was run: (§2)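 Female Wistar rats (200–220 g) received heparin 200 IU/kg ip and were killed 10 min later. Aortic pieces of about 25 mm² were washed in ice-cold oxygenated Krebs–Henseleit buffer, then incubated in 1 mL buffer at 37 °C. Compound at 10^-4 M final was added 10 min before tissue transfer. PGI2 release was read as antiaggregatory activity of the incubate on ADP (2×10^-6 M)-induced human PRP aggregation and by 6-keto-PGF1α RIA. n = 4.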

[3] = Effect on PGI-2 release from rat aortic tissue at a final concentration of 10e -4 for an incubation time of 25 minutes; type: functional; how it was run: as §2
[4] = target: T1, Thromboxane-A synthase (Homo sapiens) (UniProt P24557); test: Effect on thromboxane synthetase activity on ex vivo platelet aggregation induced by TXB2 at 100 mg/kg expressed as percent increase; type: functional, organism-based; design: dose 100 mg/kg; details: Cavia porcellus; how it was run: as §1
T1 sequence (whole entry): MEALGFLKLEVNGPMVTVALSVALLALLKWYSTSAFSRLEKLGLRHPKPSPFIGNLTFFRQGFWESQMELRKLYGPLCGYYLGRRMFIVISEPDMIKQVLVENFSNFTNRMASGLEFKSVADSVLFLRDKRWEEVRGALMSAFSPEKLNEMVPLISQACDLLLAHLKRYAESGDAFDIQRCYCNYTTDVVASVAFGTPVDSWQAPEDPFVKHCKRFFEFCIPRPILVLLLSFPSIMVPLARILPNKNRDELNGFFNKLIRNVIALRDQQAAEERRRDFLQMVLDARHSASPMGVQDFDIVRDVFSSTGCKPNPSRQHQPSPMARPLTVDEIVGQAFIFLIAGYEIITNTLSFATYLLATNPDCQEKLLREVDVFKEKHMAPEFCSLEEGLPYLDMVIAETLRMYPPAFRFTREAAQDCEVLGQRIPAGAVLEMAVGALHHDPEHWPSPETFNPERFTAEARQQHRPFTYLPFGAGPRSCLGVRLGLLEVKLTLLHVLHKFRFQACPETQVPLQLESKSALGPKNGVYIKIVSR

[5] = Effect on PGI-2 release from rat aortic tissue at a final concentration of 10e -4 for an incubation time of 10 minutes; type: functional; how it was run: as §2
[6] = tested on: Cavia porcellus; test: Effect on thromboxane synthetase activity on ex vivo platelet aggregation induced by PGE-2 at 100 mg/kg expressed as percent increase; type: functional; how it was run: as §1
[7] = target: T1, Thromboxane-A synthase (Homo sapiens); test: Effect on thromboxane synthetase activity on in vitro platelet aggregation induced by AA at 10e -5 M expressed as percent […] in TXB2; type: functional
How it was run: (§3)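 Human citrated PRP adjusted to 200 000 […], compound at 10^-5 M final in saline/10% ethylene glycol, incubated at 37 °C. Aggregation induced with arachidonic acid 0.6 mM and read by Born absorbance aggregometry. PGE2 and TXB2 in the aggregated samples measured by radioimmunoassay. n = 5.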

[8] = Effect on thromboxane synthetase activity on in vitro platelet aggregation induced by AA at 10e -5 M expressed as percent increase in PGE-2; type: functional, Homo sapiens; how it was run: as §3
[9] = target: T1, Thromboxane-A synthase (Homo sapiens); test: Effect on thromboxane synthetase activity on ex vivo platelet aggregation induced by TXB2 at 50 mg/kg expressed as percent increase; type: functional, organism-based; design: dose 50 mg/kg; details: Cavia porcellus; how it was run: as §1
[10] = Effect on PGI-2 release from rat aortic tissue at a final concentration of 10e -4 for an incubation time of 30 minutes; type: functional; how it was run: as §2

Molecule `CC(=O)Oc1ccccc1C(=O)O` [ASPIRIN] has an Increase [1] of 0%, an Inhibition [2] of 80% and an Inhibition [3] of 80%. It also gave an inhibition [4] of 100%, an Inhibition [5] of 80% and an Increase [6] of 0%. The inhibition [7] was 100%, the Increase [8] was 0% and the inhibition [9] was 100%. For the same molecule, the Inhibition [10] was 80%.
